Where a name gives a salt, the structure may show the parent alone. Read-outs that look alike come from different tables or passages of the source. Peptide text beside a SMILES is read from it.
Columns and labels:
[1] = cited from earlier work; for population typical value CL, previous research: critically ill patients
[2] = derived from preclinical studies; cited from earlier work
[3] = cited from earlier work
[4] = cited from earlier work; remark: listed apart in the source
Population PK model = format: in vivo, human
How it was run: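 NONMEM 7.4 was fitted to 86 plasma concentrations from 20 CVVHDF patients, using FOCE to compare one- and two-compartment models. Interindividual variability was exponential. […] Validation used goodness-of-fit plots, a pcVPC with 1000 simulated patients and a 1000-sample bootstrap.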

[5] = Plasma concentration of colistin sulfate in patients on CVVHDF; format: in vivo; details: human, iv, SD
How it was run: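 Adult patients on CVVHDF (AN69 polyacrylonitrile filter; blood flow 100–200 ml/min) received iv colistin sulfate infused over 0.5 h or 2 h. At steady state, samples were drawn from the dorsal foot artery just before dosing (Cmin) and at roughly 0.5, 1, 2, 4 and 6 h after. Plasma was stored at −80°C. Colistin A and B were measured separately by UHPLC-MS/MS on a HILIC column (LOQ 0.027 and 0.053 mg/l) and summed. AUC0−24h was calculated by the trapezoidal rule.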

[6] = test system: isolated pathogens (CRO), mainly Klebsiella pneumoniae, Acinetobacter baumannii, Pseudomonas aeruginosa; test: Drug sensitivity of isolated pathogens; format: cell-based; details: all isolated pathogens (CRO) of the 20 patients
[7] = cited from earlier work; for population typical value of CL: critically ill patients

CC[C@H](C)CCCCC(=O)N[C@@H](CCN)C(=O)N[C@H](C(=O)N[C@@H](CCN)C(=O)N[C@H]1CCNC(=O)[C@H]([C@@H](C)O)NC(=O)[C@H](CCN)NC(=O)[C@H](CCN)NC(=O)[C@H](CC(C)C)NC(=O)[C@@H](CC(C)C)NC(=O)[C@H](CCN)NC1=O)[C@@H](C)O [colistin sulfate] (HELM PEPTIDE1{[CC[C@H](C)CCCCC(=O)[*:2]].[Dab].T.[Dab].[Dab].[Dab].[dL].L.[Dab].[Dab].T}$PEPTIDE1,PEPTIDE1,5:R3-11:R2$$$V2.0)
population typical value CL, previous research ([1]; first of two values): 0.994 L/h | population typical value CL, previous research ([1]; second of two values): 1.5 L/h | plasma concentration range ([1]; non-CRRT patients): 280 to 6200 ng/mL | protein binding rate [2]: about 50% | solubility in water [3]: water-soluble | steady-state trough concentration ([4]; CRRT group, p = 0.328 vs non-CRRT): 0.58 ± 0.30 mg/L | steady-state trough concentration ([4]; non-CRRT group): 0.64 ± 0.25 mg/L | Q, bootstrap median (Population PK model; bootstrap, 1000 samples): 27.15 L/h | V1, bootstrap median (Population PK model; bootstrap, 1000 samples): 20.58 L | V2, bootstrap median (Population PK model; bootstrap, 1000 samples): 34.71 L | θCysC, bootstrap median (Population PK model; bootstrap, 1000 samples): −0.537 | θwt, bootstrap median (Population PK model; bootstrap, 1000 samples): 1.189 | CL, bootstrap median (Population PK model; bootstrap, 1000 samples, 989 successful): 3.18 L/h | θCysC, final model estimate (Population PK model; effect of CysC on CL, (CYSC/2.31)^θ): −0.626 | θwt, final model estimate (Population PK model; effect of WT on CL, (WT/65)^θ): 1.030 | clearance (Population PK model; human, plasma, iv): 61.5 mL/min | Q, final model estimate (Population PK model; intercompartmental clearance, patients on CVVHDF): 25.30 L/h | V1, final model estimate (Population PK model; volume of distribution in the central compartment, patients on CVVHDF): 20.50 L | V2, final model estimate (Population PK model; volume of distribution in the peripheral compartment, patients on CVVHDF): 33.20 L | AUC(0-t) [5]: 12500 ± 6410 ng·h/mL

C[C@@H](O)[C@H]1C(=O)N2C(C(=O)O)=C(S[C@@H]3CN[C@H](C(=O)N(C)C)C3)[C@H](C)[C@H]12 [meropenem]
MIC [6]: ≥ 8 µg/mL

polymyxin B sulfate
population typical value of CL ([7]; CVVH group): 4.52 L/h | AUC ([7]; CVVH group, p < 0.001 vs non-CVVH): 27940 ± 10920 ng·h/mL | population typical value of CL ([7]; non-CVVH group): 1.95 L/h | AUC ([7]; non-CVVH group): 77890 ± 35660 ng·h/mL

From article PMC11877486 (Science Progress, 2025)
